# Variants at the floor of the assay were thinned out.
# B1: tRNA (parent)
# chain: GUUCCGUUGGCGUAAUGGUAACGCGUCUCCCUCCUAAGGAGAAGACUGCGGGUUCGAGUCCCGUACGGAACG
# Variants of: B1
# Assay: yeast fitness relative to wild type (ratio to wild type); higher = fitter; tRNA-Arg(CCU), competitive growth, 37 C, YPD
# How it was run: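 For this measurement, the tRNA-Arg(CCU) gene was varied by chemical synthesis at a 3% per-site mutation rate across 69 sites, and each variant was placed at the native genomic locus in Saccharomyces cerevisiae. The pooled strains went through a 24-hour competition in YPD at 37°C in six parallel replicates, with amplicons from start and end populations read by 100-nucleotide paired-end sequencing. Darwinian fitness relative to wild type followed from the change in each genotype's frequency. Genotypes needed ≥ 100 starting reads, and estimates < 0.5 were set to 0.5.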
row,Variant,yeast fitness
1,GUUCCGUUGGUGUAAUGGUAACGCGUCUCCCUCCCAAGGAGAAGAGUGCGGCUUCGAGUCCCGUACGCAACG [C11U U35C C46G G52C G68C],≤ 0.5
2,GUUCCGUUGGCAUCAUGGUAACGCGUCUCCUUCCUAAGGAGAAGACUGGGGGUUCGAGUACCGUACGGAACG [G12A A14C C31U C49G C60A],≤ 0.5
3,GUUCCGUUGGUGUAAUGGUAACGCGUCUCCCGCCUAAGGAGAAGACUGCGGGUUCGAGCCCCGUACGGAACG [C11U U32G U59C],≤ 0.5
4,GUUCCGUUGGCAUGAUGGUAACGGGUCUCCCUCCUAAGGUGAAGAAUGCGGCUUCGAGUCCCGUACGGAACG [G12A A14G C24G A40U C46A G52C],≤ 0.5
5,GUUCCGUUGGUGUAAUGGUAACGCGUCUCCCUCCCAAGGAAAAGACUGCGGGUUCGAAUCCCGUACGGAACG [C11U U35C G41A G58A],≤ 0.5
6,GUUCCGUUGGCAUAGUGGUAACGCGUCUCCCUCCUAAGGAGAAGACUGCGGGUUCGAGUCCCGUCCGGCACG [G12A A15G A65C A69C],≤ 0.5
7,GUUCCGUUGGUGUAAUGGUAACGCGUCCGCCUCCUAAGCAGAAGACUGCGGGUUCGAGUCCCGUACGGAACG [C11U U28C C29G G39C],≤ 0.5
8,GUUCCGUUGGCAUAUUGGUAAAGCGACUCCCUCCUAAGGAGAAGACUGCGGGUUCGAAUCCCGUACGGAACG [G12A A15U C22A U26A G58A],0.629
9,GUUCCGUUGGCAUAGUGGUAAAGCGUCUCCCUCCUAAGGAGAAGACUGCGGGUUCGAGUCCCGUACGGAACG [G12A A15G C22A],0.705
10,GUUCCGUUGGUGUAAUGGUAACGCGUCUCCCUCCAAAAGAGAAGACUGCGGGUUCGAGUCCCGUACGGAACG [C11U U35A G38A],0.51
11,GUUCCGUUGGUGUAAUGGUAACGCGUCUCCCUCCCUAGGAGAAGAUUGCGGGUUCGAGUCCCGUACGGAACG [C11U U35C A36U C46U],0.75
12,GUUCCGUUGGUGUAAUGGUAACGCGUCUCCCUCCUAAGGAGAAGACCGCGCGUUCGAGUCCCGUACGGAGCG [C11U U47C G51C A70G],0.669
13,GUUCCGUUGGCAUCAUGGUAACGCGUGUCCCUCCUAAGGAGAAGAGUGCGGGUUCGAGUCCCGUGCGGAACG [G12A A14C C27G C46G A65G],≤ 0.5
14,GUUCCGUUGGCAUUAUGGUAACGCGUCUCCCUCCUAAGGAGAAGACUGCGGGUUCGGGUCUCGUACGGAACG [G12A A14U A57G C61U],≤ 0.5
15,GUUCCGUUGGCAUUAUGGUAACGCGUCUCCCUCCUAAGGAGAAGACUGCGGGUUCGAGUCCCGUAAGGAACG [G12A A14U C66A],≤ 0.5
16,GUUCCGUUGGCAUAGUGGUAACGCGUCUCCCUCCUAAGGAGAAGACUGUGGGUUCGAGUCCCGUCCGGAGCG [G12A A15G C49U A65C A70G],≤ 0.5
17,GUUCCGUUGGCAUAUUGGUACCGCGUCUCCCUCCUAAGGAGAAGACUGUGGGUUCGAGUCCCGUACGGAACG [G12A A15U A21C C49U],≤ 0.5
18,GUUCCGUUGGUGUAAUGGUAACGCGUCUCCCUCCUAAGGAGAAGACUGCGGGUUCGAGCCCCGUACGGAACG [C11U U59C],0.937
19,GUUCCGUUGGUGUAAUGGUAACGCGUCUCCCUCCUAAGGAGAAGACUGCGGGUUCGAGGCCCGUACGGAACG [C11U U59G],0.786

row,Variant,yeast fitness
1,GUUCCGUUGGCAUAGUGGUAACGCGUCUCCCUCCUAAGGAGAAGACUGCGGGUUCGAGUCCCGUGCGGAACG [G12A A15G A65G],0.541
2,GUUCCGUUGGUGUAAUGGUAACGCGUCCCGCUCCUAAGGAGAAGACUGGGGGUUCGAGUCCCGUACGGAACG [C11U U28C C30G C49G],≤ 0.5
3,GUUCCGUUGGUGUAAUGGUAACGCGUCUCCCUCCAAAAGAGAAGACUGCGGGUUAGAGUCGCGUACGGAACG [C11U U35A G38A C55A C61G],≤ 0.5
4,GUUCCGUUGGUGUAAUGGUAACGCGUCUCCCUCCUAAGGAGAAGACUGCGGGUCCGAGUCCCGUACGGAACG [C11U U54C],0.844
5,GUUCCGUUGGUGUAAUGGUAACGCGUCUCCCUCCUAAGGAGAAGACUGCGGGUACGAGUCCCGUACGGAACG [C11U U54A],0.733
6,GUUCCGUUGGCAUACUGGUAACGCGUCUCCCUCCUAAGCAGAAGAUUGCGGGUUCGAGUCCCGUACGGAACG [G12A A15C G39C C46U],≤ 0.5
7,GUUCCGUUGGUGUAAUGGUAACGCGUCUCCCUCCUAAGGAGAAGACCGCGGGUUCGAGUCCCGUACAGAACG [C11U U47C G67A],0.783
8,GUUCCGUUGGUGUAAUGGUAACGCGUCUCCCACAUAAGGAGACGACUGCGGGUUCGAGUCUCGUACGAAACG [C11U U32A C34A A43C C61U G68A],≤ 0.5
9,GUUCCGUUGGCAUGAUGGUAACGCGUCUCCCUCCUUAGGAGAAGAAUGCGGGUUCGAGUCCCGUACGGAACG [G12A A14G A36U C46A],≤ 0.5
10,GUUCCGUUGGCAUAUUGGUAACGCGUCUCCCUCCUAAGGAGAAGACUGCGAGUUCGAGUCCCGUUCGGAACG [G12A A15U G51A A65U],≤ 0.5
11,GUUCCGUUGGUGUAAUGGUAACGCGUCUCCCUCCUAAGGAGAAGACCACGGGUUCAAGUCCCGUACGGAACG [C11U U47C G48A G56A],≤ 0.5
12,GUUCCGUUGGCAUUAUGGUAACGCGUCUCCCUCCUAAGGAGAAGACUGCGGGUACGUGUCCCGUACGGAACG [G12A A14U U54A A57U],≤ 0.5
13,GUUCCGUUGGUGUAAUGGUAACGCGUCUCCCACCUAAGGAGCAGACUGCGGGUUCGAGUCCCGUACGGAACG [C11U U32A A42C],0.545
14,GUUCCGUUGGCAUAGUGGUAACGCGUCUCCCUCCUAAGGAGAAGACUGCGGGUUCGAGUCCCGUCCGGAGCG [G12A A15G A65C A70G],≤ 0.5
15,GUUCCGUUGGUGUAAUGGUAACGCGUCCCCCGCCUAAGGAGAAGACUGCGGGUUCGAGUCCCGUACGGAUCG [C11U U28C U32G A70U],≤ 0.5
16,GUUCCGUUGGCAUGAUGGUAACGCGUGUCCCUCGUAUGGAGAAGACUGCGGGUUCGAGUCCCGAACGGAACG [G12A A14G C27G C34G A37U U64A],≤ 0.5
17,GUUCCGUUGGUGUAAUGGUAACGCGUCUCCCUCCGAAGGAGAAGACAACGGGUUCGAGUCCCGUUCGGAACG [C11U U35G U47A G48A A65U],≤ 0.5
18,GUUCCGUUGGCAUCAUGGUAACGCGUCUCCCUCCUAAGGAGAAGACUGCCGGUUCGAGUCCCGUACGGAACG [G12A A14C G50C],0.535

# From the RNAGym collection of RNA variant scans (doi:10.1126/science.aae0568)
